RGS4 act: RGS4 potentiation or activation; HEK293 M3R/inducible RGS4, carbachol calcium flux Fluo4; hits give low values; B-score at 10 µM; 0.92% of 310,000 active; AID 463111;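 active means B-score of the integrated calcium signal more than 4 SD below the library mean, with starting fluorescence not abnormally high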;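 further: negative B-score means reduced calcium response which marks RGS4 activation or potentiation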
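Detection: kinetic calcium fluorescence imaging with Fluo4-AM dye, 2 µM / Material: HEK293 cells with stable M3R and inducible RGS4 / Schedule: recording 10 s baseline at 1 Hz, 100 s post-agonist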
RGS4 inh: human RGS4 inhibition; P49798; HEK293 M3R/RGS4 inducible, Fluo-4 calcium flux; hits give high values; triggered by carbachol at its EC20; B-score at 10 µM; 0.45% of 310,000 active;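 active means B-score, a plate-corrected calcium signal, over three deviations above library mean, with baseline fluorescence within five deviations of library mean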;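 further: RGS4 expression induced by doxycycline in cells with stable M3 receptor; B-score is computed from the integrated fluorescence ratio over baseline after carbachol; higher B-score means a larger calcium signal and so more RGS4 inhibition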
Target sequence (P49798 whole entry, looked up): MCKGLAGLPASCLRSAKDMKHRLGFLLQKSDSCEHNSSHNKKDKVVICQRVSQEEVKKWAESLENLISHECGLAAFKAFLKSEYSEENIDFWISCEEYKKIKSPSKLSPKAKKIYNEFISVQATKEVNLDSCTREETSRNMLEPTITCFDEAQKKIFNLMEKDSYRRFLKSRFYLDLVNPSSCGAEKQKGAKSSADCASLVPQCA
MrgX1 agonist: agonists of human MrgX1 receptor; MrgX1-HEK293 cells, Fluo-4 calcium fluorescence, agonist mode; hits give high values; B-score at 10 µM; 0.44% of 310,000 active; AID 588627;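 active means calcium response B-score plate-corrected fluorescence ratio at least 3 library SD, with starting fluorescence B-score inside 5 SD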
Target sequence (Q96LB2 whole entry, looked up): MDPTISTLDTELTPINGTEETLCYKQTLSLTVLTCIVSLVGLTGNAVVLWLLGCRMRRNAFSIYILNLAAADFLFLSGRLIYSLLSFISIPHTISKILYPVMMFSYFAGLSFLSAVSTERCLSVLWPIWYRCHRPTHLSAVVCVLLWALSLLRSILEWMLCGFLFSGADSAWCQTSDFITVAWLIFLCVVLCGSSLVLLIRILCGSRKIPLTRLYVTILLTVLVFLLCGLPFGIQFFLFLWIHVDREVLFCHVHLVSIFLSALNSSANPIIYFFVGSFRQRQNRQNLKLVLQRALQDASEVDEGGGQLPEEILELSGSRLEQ
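Material: MrgX1-expressing HEK293 cells; input: 15,000 cells per well; doses: test compound given as first of three sequential additions; schedule: overnight plating before 1 h dye loading; technique: Fluo-4 NW calcium-flux fluorescence, kinetic read; evaluation: baseline-normalised fluorescence change ratio, B-scored; control set: plate-wise positive and negative controls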
MrgX1 antag: antagonists of human MrgX1 receptor; AID 588676; B-score at 10 µM; 1.3% of 310,000 active; MRGX1-HEK293 calcium flux, Fluo-4, BAM8-22 antagonism; hits give low values; Q96LB2;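 active means calcium-response B-score plate-corrected more than 3 library SD below zero, starting fluorescence within 5 deviations, no agonist response on first addition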;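 further: peak minus trough fluorescence over baseline after final BAM8-22 challenge near maximal dose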
MrgX1 PAM: allosterically activates human MrgX1 receptor signaling. Q96LB2. MrgX1-HEK293, Fluo-4 calcium flux, FDSS; hits give high values. B-score at 10 µM. 0.63% of 310,000 active;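 active means plate-corrected calcium response at least 3 library SD above typical, normal starting fluorescence, not activating the receptor alone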;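 further: compound read alongside a low EC10 to EC30 dose of BAM8-22 agonist; peak minus trough fluorescence over baseline measured at the second addition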
MrgX1 ant reconf: reconfirmed antagonist of human MrgX1 receptor signaling; shares compounds with MrgX1 antag; MrgX1-HEK293, BAM8-22 calcium flux, Fluo-4; hits give low values; remaining BAM8-22 calcium response % of control (hits give low values), % at 10 µM; 19% of 2,300 active; AID 602420;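 active means remaining agonist calcium response no higher than 100% minus 3 SD of agonist-only control wells, with starting fluorescence near control levels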;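 further: agonist BAM8-22 given at a near maximal EC90 to ECmax level; peak minus minimum fluorescence divided by baseline after agonist addition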
HEK293 Ca flux: activity in parental HEK293 cells lacking MrgX1. shares compounds with MrgX1 antag. Fluo-4 calcium fluorescence, FDSS. fluorescence ratio F(max-min)/F0 at 10 µM. 2% of 4,000 active. AID 624111;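 active means duplicate-averaged calcium fluorescence ratio at least three times the standard deviation of buffer wells, a nonspecific response in parental cells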
HEK293 Ca counter: activity in parental HEK293 cells without MrgX1; shares compounds with MrgX1 antag; parental HEK293 calcium flux, Fluo-4 fluorescence ratio; hits give high values; fluorescence ratio F(max-min)/F0 at 10 µM; 0.4% of 4,000 active;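 active means calcium fluorescence ratio, averaged over duplicates, at least 3 SD of the buffer-well ratio, meaning a nonspecific response in receptor-free cells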;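 further: untransfected parental HEK293 lacking MrgX1 used as counterscreen for MrgX1 allosteric activators; fluorescence change taken during the second addition on a kinetic imager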
HEK293 Ca cntr2: MrgX1 activator counter-screen hit in parental HEK293 cells. AID 624115. 8.7% of 4,000 active. fluorescence ratio F(max-min)/F0 at 10 µM. shares compounds with MrgX1 antag. Fluo-4 calcium fluorescence (FDSS); hits give high values;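 active means calcium fluorescence ratio at least three times the spread of buffer wells, meaning a non-specific response in parental cells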
The depositor's hits bear a star; i = inactive; / = no result shown. Shown are actives, neighbours in structure and some others; about 3.5% of the full set was active somewhere.

SMILES	RGS4 act	RGS4 inh	MrgX1 agonist	MrgX1 antag	MrgX1 PAM	MrgX1 ant reconf	HEK293 Ca flux	HEK293 Ca counter	HEK293 Ca cntr2
Cc1ccc(NC(=O)COC(=O)Cc2ccsc2)cc1S(=O)(=O)N1CCOCC1	i	i	i	-5.4*	i	i	i	i	i
Cc1ccc(Cn2nc(C)c(NC(=O)CCCn3nc(C)c([N+](=O)[O-])c3C)c2C)cc1	i	i	i	i	i	/	/	/	/
COc1ccc(C)cc1NC(=O)C/C(C)=N/NC(=O)Cc1cccc2ccccc12	i	i	i	i	i	/	/	/	/
CCCc1nc2ccccc2c(=O)n1CC(=O)c1ccccc1	i	i	i	-5.8*	i	i	i	i	i
Nn1c(SCC(=O)N2CCOCC2)nnc1-c1ccccc1Cl	i	i	i	-6.2*	i	74%*	i	i	i
CCCn1c(-c2nonc2N)nc2ccccc21	i	i	i	-8.3*	i	i	i	i	i
CN(C)CCCSc1nc2ccccc2s1	i	i	i	-7.1*	i	69%*	i	i	i
COc1ccc(CNC(=O)CN2c3ccccc3S(=O)(=O)c3ccccc32)cc1	i	i	i	i	i	/	/	/	/
CC(=O)NCCc1c[nH]c2ccc(O)cc12	i	i	i	-5.1*	i	i	i	i	i
CC12C(=O)N(c3ccccn3)C(=O)C1C1C=CC2C1 (stereo unspecified)	i	i	i	-5*	i	i	i	i	i
COc1ccc(CN2CCCC(C(=O)c3ccc(SC)cc3)C2)cc1Cn1cccn1 (stereo unspecified)	i	i	i	i	i	/	/	/	/
COc1ccc(/C=C2\SC(=S)N(CCC(=O)Nc3ccccc3C(=O)O)C2=O)cc1	i	i	i	i	i	/	/	/	/
O=S(=O)(c1ccccc1Cl)N1CCC(Cc2ccccc2)CC1	i	i	i	i	i	/	/	/	/
Cn1c(=O)c(=O)n(C)c2cc(S(=O)(=O)N3CCCC3C(=O)Nc3ccc(F)cc3)ccc21 (stereo unspecified)	i	i	i	i	i	/	/	/	/
CCCOC(=O)c1cc(=O)[nH]c2ccccc12	i	i	i	-4.7*	i	i	i	i	i
Cc1cccc(N2C(=O)/C(=C/c3ccccn3)SC2=S)c1	i	i	i	i	i	/	/	/	/
Cc1ccc(-c2nnc(CSc3nnc(C)s3)o2)cc1	i	i	i	-5.9*	i	i	i	i	i
Cc1ccc(-c2nc3cccnc3o2)cc1NC(=O)COc1ccc(C(C)(C)C)cc1	-8.2*	i	i	-12*	i	83%*	i	i	i
c1cc2c(cc1OCCNC1CCCC1)CCC2	i	i	i	i	i	/	/	/	/
COc1cccc(NS(=O)(=O)c2c(C)cc(C)cc2C)c1	i	i	i	-5.2*	i	i	i	i	i
CCOC(=O)C(=O)N1CCN(c2cc3c(cc2[N+](=O)[O-])n(C)c(=O)n3C)CC1	i	i	i	i	i	/	/	/	/
CCCCN(C)C(=S)Nc1ccc(Oc2ccccc2)cc1	i	i	i	-6.3*	i	i	i	i	i
O=C(Nc1ccc(Br)cc1)c1ccc(F)c(S(=O)(=O)NCc2cccs2)c1	i	i	i	-5.3*	i	i	i	i	47*
Cc1ccc(Nc2nc(C(=O)N3CCC(C(=O)N4CCN(C)CC4)CC3)cs2)cc1	i	i	i	-8.2*	i	i	i	i	i
Cc1ccc(S(=O)(=O)N2CCOCC2)cc1C(=O)Nc1nc(-c2cccnc2)cs1	i	i	i	-13*	i	i	i	i	i
SMILES	RGS4 act	RGS4 inh	MrgX1 agonist	MrgX1 antag	MrgX1 PAM	MrgX1 ant reconf	HEK293 Ca flux	HEK293 Ca counter	HEK293 Ca cntr2
COc1cc2c(cc1OC)CN(C(=O)c1ccc(OC)c(S(=O)(=O)N3CCOCC3)c1)CC2	i	i	i	-5.1*	i	i	i	i	i
Cc1cc(C)c(S(=O)(=O)c2ccc(Cl)cc2C)c(Cl)n1	i	i	i	i	i	/	/	/	/
COCCn1nnnc1C(c1cccs1)N1CCN(c2cc(C)ccc2C)CC1 (stereo unspecified)	i	i	i	-10*	i	i	i	i	i
COc1ccc(C(=O)/C=C/c2ccc(OCc3ccccc3)cc2)cc1CSCC(=O)O	i	i	i	i	i	/	/	/	/
CSc1nnc(C)c(/C=C/Nc2ccc(F)cc2F)n1	i	i	i	i	i	/	/	/	/
CC(C)N(Cc1nc(-c2ccc(Cl)cc2)no1)Cc1nccn1C	i	i	i	i	i	/	/	/	/
CCN(C(=O)Cc1c(C(=O)O)n(C)c2ccccc12)c1cc(OC)ccc1OC	i	i	i	i	i	/	/	/	/
Cc1cc(N2C(=O)CC(N3CCN(c4ccc(C(=O)c5cccs5)cc4)CC3)C2=O)no1 (stereo unspecified)	i	i	i	-5*	i	i	i	i	i
Cc1c([N+](=O)[O-])cc(S(=O)(=O)Nc2ccc(-c3ccc(N4CCCC4)nn3)cc2)cc1[N+](=O)[O-]	i	i	i	i	i	/	/	/	/
CC(C)CC(=O)Nc1c2c(nn1-c1ccc(F)cc1)CSC2	i	i	i	-7.7*	i	i	i	i	i
COc1cccc2c1O/C(=N\O)C(C(=O)Nc1cccc(Br)c1)C2 (stereo unspecified)	i	i	i	i	i	/	/	/	/
O=C(NC(=S)Nc1ccccc1)c1ccc(-c2ccccc2)cc1	i	i	i	i	i	/	/	/	/
COC(=O)c1ccc(NC(=O)CSc2ccccn2)cc1	i	i	i	i	i	/	/	/	/
CS(=O)(=O)NNC(=O)c1sccc1OCc1ncc(C(F)(F)F)cc1Cl	i	i	i	i	i	/	/	/	/
Cc1ccc(S(=O)(=O)c2nc(-c3cccs3)oc2SCC(N)=O)cc1	i	i	i	-7.1*	i	i	i	i	i
Cn1c(=O)c2c(ncn2CCN(CCO)Cc2ccccc2)n(C)c1=O	i	i	i	-6.7*	i	81%*	i	i	i
Cc1ccc(S(=O)(=O)N2CCC(=O)N(C(COCc3cccc(C)c3)Cc3ccccc3)CC2)cc1 (stereo unspecified)	i	i	i	i	i	/	/	/	/

Screening data deposited in PubChem by Johns Hopkins Ion Channel Center.
